The target in series [1] is T1, 5-hydroxytryptamine receptor 1A (Rattus norvegicus, UniProt P19327).
T1 sequence (P19327 whole entry): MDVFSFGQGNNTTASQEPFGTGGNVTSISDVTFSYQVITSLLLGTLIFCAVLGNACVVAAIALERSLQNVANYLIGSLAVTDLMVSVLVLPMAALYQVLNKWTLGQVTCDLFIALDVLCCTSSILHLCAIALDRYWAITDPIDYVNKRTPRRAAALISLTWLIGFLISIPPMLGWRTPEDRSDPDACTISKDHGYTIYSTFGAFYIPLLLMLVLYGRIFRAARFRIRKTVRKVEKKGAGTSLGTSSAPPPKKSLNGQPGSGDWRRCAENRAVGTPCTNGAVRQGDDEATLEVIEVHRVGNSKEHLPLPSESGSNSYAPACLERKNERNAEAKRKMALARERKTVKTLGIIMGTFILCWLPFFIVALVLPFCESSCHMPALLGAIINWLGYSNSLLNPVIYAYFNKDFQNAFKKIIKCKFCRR
Nature of the series: Displacement of [3H]-8-OH-DPAT from serotonin 5-HT1A receptor in Sprague-Dawley rat brain cortex homogenates incubated for 30 mins by liquid scintillation spectrometry.

Series [2] concerns Mus musculus. The series is described as follows: Anxiolytic-like activity in Swiss albino mouse assessed as increase in time spent in open arms at 3.75 to 15 mg/kg measured for 5 mins test period by elevated plus maze test. Format: functional, organism-based.
Series [3] has as its system Mus musculus. The series is described as follows: Toxicity in Swiss albino mouse assessed as reduction in spontaneous locomotor activity at 7.5 mg/kg, ip dosed 60 mins before test. The series is classed as organism-based. The settings on record: in vivo, 1 h. An outline of the steps: (§1)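 Spontaneous locomotion: mice dosed i.p. 60 min before being placed individually in an actometer for 30 min. Distance travelled read at 6 and 30 min. Cages cleaned with 70% ethanol between animals. One-way ANOVA with Dunnett's; mean ± SEM of one experiment.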

The subject of series [4] is Mus musculus. The series is described as follows: Inhibition of 8-OH-DPAT-induced hypothermia in Swiss albino mouse at 30 mg/kg, ip measured after 120 mins post dose co-treated with 8-OH-DPAT. The series is classed as functional, organism-based. The gist of the method: (§2)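 Normothermic male Swiss mice; rectal thermistor readings over 180 min. Baseline is the mean of readings 60 and 30 min before dosing; readings at 30, 60, 90, 120 min post-injection; Δt = tf − ti. Test compounds i.p. (DMSO/methylcellulose); 8-OH-DPAT (5 mg/kg) and WAY 100635 (0.1 mg/kg) s.c. in water. Two-way ANOVA, Bonferroni.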

Series [5] relates to Mus musculus. The series is described as follows: Induction of hypothermia in normothermic Swiss albino mouse assessed as reduction in body temperature at 30 mg/kg, ip measured after 120 mins post dose. The series is classed as functional, organism-based. The gist of the method: as §2
Series [6] has as its system Mus musculus. Nature of the series: Toxicity in Swiss albino mouse assessed as effect on motor coordination at 3.75 to 15 mg/kg, ip dosed 60 mins before test by Chimney test. The series is classed as organism-based. The settings on record: in vivo, 1 h. An outline of the steps: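 Chimney test in male Swiss mice after i.p. dosing 60 min earlier: impairment defined as failure to climb backwards up a tube (3 cm inner diameter, 25 cm long) within 60 s. Animals pre-trained once daily for 3 days. One-way ANOVA with Dunnett's.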

Series [7] has as its system Mus musculus. Nature of the series: Antidepressant-like activity in Swiss albino mouse assessed as reduction in immobility time at 7.5 mg/kg, ip dosed 1 hr before test by forced swimming test. The series is classed as functional, organism-based. The gist of the method:
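Male Swiss albino mice (18–24 g), compound i.p. in 0.1% DMSO/0.5% methylcellulose 1 h pre-test. Porsolt swim: cylinder 25 cm high, 10 cm diameter, 10 cm water at 23–25°C, 6 min session; immobility scored over last 4 min. Blind observer; one-way ANOVA with Dunnett's; mean ± SEM.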

Series [8] has as its system Rattus norvegicus. The series is described as follows: In-vivo 5-HT1A receptor antagonist activity in Wistar rat assessed as reduction in 8-OH-DPAT-stimulated induction of lower lip retraction by measuring lower lip retraction score at 30 mg/kg, ip dosed 15 mins before test (reference value: 2.875 +/- 0.08183).
In series [9] the test system is Mus musculus. The series is described as follows: Toxicity in Swiss albino mouse assessed as reduction in spontaneous locomotor activity at 15 mg/kg, ip dosed 60 mins before test. The settings on record: in vivo, 1 h. The series is classed as organism-based. An outline of the steps:
as §1

The target in series [10] is 5-hydroxytryptamine receptor 2A (Rattus norvegicus, UniProt P14842). Nature of the series: Displacement of [3H]ketanserin from serotonin 5-HT2A receptor in Sprague-Dawley rat brain cortex homogenates incubated for 15 mins by liquid scintillation spectrometry.
Series [11] concerns Rattus norvegicus. Nature of the series: In-vivo 5-HT1A receptor agonist activity in Wistar rat assessed as induction of lower lip retraction by measuring lower lip retraction score at 30 mg/kg, ip dosed 15 mins before test (reference value: 0.0 +/- 0.0).
Series [12] addresses T2, 5-hydroxytryptamine receptor 2C (Rattus norvegicus, UniProt P08909).
T2 sequence (P08909 whole entry): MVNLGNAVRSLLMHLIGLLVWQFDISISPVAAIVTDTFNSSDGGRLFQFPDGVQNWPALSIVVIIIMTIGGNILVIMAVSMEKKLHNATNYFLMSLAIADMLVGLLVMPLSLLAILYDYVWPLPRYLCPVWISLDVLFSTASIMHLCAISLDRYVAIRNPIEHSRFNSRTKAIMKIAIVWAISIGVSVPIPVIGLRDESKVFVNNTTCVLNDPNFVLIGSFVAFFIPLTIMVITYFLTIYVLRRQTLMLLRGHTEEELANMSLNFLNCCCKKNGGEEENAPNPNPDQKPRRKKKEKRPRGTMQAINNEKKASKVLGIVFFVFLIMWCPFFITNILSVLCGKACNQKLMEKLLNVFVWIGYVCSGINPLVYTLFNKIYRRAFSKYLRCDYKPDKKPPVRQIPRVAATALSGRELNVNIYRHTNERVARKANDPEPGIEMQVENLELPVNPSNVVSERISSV
The series is described as follows: Displacement of [3H]mesulergine from serotonin 5-HT2C receptor in Sprague-Dawley rat brain cortex homogenates incubated for 15 mins by liquid scintillation spectrometry. For orientation: Displacement assays read how much labelled ligand stays bound in the presence of the test substance.

Series [13] has as its system Mus musculus. Nature of the series: Antidepressant-like activity in Swiss albino mouse assessed as reduction in immobility time at 15 mg/kg, ip dosed 1 hr before test by forced swimming test. The series is classed as functional, organism-based. The gist of the method: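 Male Swiss albino mice (18-24 g). The reference drug was diluted in saline and given ip (10 ml/kg) 1 h before testing. Each mouse swam for 6 min in a cylinder (25 cm high, 10 cm diameter) holding 10 cm of water at 23-25°C. Immobility was timed over the last 4 min. Data are mean ± SEM, analysed by one-way ANOVA with Dunnett's test.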

For series [14], the system named is Rattus norvegicus. Nature of the series: In-vivo 5-HT1A receptor agonist activity in Wistar rat assessed as induction of lower lip retraction by measuring lower lip retraction score at 1 mg/kg, ip dosed 15 mins before test co-treated with 0.3 mg/kg, ip WAY100635.

Active and inactive are the calls of the source.

5-hydroxytryptamine receptor 2A, sequence (P14842 whole entry): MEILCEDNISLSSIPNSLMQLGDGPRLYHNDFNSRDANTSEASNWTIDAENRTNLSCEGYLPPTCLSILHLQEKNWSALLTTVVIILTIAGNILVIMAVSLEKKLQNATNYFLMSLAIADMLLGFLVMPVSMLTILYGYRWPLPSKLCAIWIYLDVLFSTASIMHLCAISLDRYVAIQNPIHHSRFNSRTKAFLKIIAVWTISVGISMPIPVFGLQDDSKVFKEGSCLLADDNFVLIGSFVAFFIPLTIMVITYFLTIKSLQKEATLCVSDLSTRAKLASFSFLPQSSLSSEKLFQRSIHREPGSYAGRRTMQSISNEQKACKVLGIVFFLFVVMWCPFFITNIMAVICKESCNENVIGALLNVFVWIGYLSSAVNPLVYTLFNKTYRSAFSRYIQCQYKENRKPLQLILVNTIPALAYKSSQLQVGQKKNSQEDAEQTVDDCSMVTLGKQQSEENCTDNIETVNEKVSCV

With `O=C(NCCN1CCN(c2ncccn2)CC1)c1ccccn1`, the Ki (in general, the equilibrium dissociation constant of an inhibitor or competing ligand from its target) in series [1] is 0.046 nM; in series [10], above 10 µM; in series [12], above 10 µM. The outcome in the series with Mus musculus [2], with Mus musculus [7] and in the series with Mus musculus [13] was Active. Moreover, the Activity result in the series on Mus musculus [3], with Mus musculus [6] and in the series on Mus musculus [9] was “Non-Toxic” in each case. Also, the inhibition entry in the series with Mus musculus [4] was “Active”. Further, the outcome in the series with Mus musculus [5] and in the series with Rattus norvegicus [14] was inactive. For the same compound, the values for the Activity_index in the series on Rattus norvegicus [8] and with Rattus norvegicus [11] were 2 and 2.714, respectively.
